What was measured:
Enterovirus C [1] = experiment: Antiviral activity against Poliovirus infected in compound pre-treated HeLaS3 cells assessed as reduction in viral titer at 2 mM after 6 hrs relative to control; assay type: functional, HeLa S3; design: scale not given: the % may be the effect or the level left
Procedure, shortened: (§1)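 HeLa S3 cells (DMEM/F-12, 2% dialyzed FBS, 37°C, 5% CO2) pretreated 1 h with nucleoside (0.5 or 2 mM), then infected with PV at MOI 5. Fresh medium with analogue added, infection run 6 h at 37°C. Cell-associated virus collected by freeze-thaw and titred on HeLa S3 monolayers. Result given as percent titer reduction versus untreated control.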

Coxsackievirus [2] = experiment: Antiviral activity against Coxsackievirus infected in compound pre-treated HeLaS3 cells assessed as reduction in viral titer at 2 mM after 6 hrs relative to control; assay type: functional, HeLa S3; design: scale not given: the % may be the effect or the level left
Procedure, shortened: (§2)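 HeLa S3 cells pretreated with nucleoside (0.5 or 2 mM) for 1 h, then infected with CVB3 at MOI 5. Fresh medium containing the analogue was added and infection ran 6 h at 37°C. Cell-associated virus was collected by freeze-thaw and titrated on HeLa S3 monolayers. Result is percent reduction in titer versus untreated infection.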

[3] = Cytotoxicity against human HeLaS3 cells assessed cell viability at 0.05 after 24 hrs by Alamar blue assay; assay type: cell-based, HeLa S3; conditions: read-out: Activity
Procedure, shortened: (§3)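 HeLa S3 cells were seeded at 2 × 10^3 per well in DMEM/F-12 with 2% FBS and allowed to adhere 1 h at 37°C. Nucleoside in medium (0.05–2 mM) was added with continuous exposure at 37°C. Resazurin (Alamar blue) was added 6 h before the 24 h read. Percent reduction was taken from A570 corrected by A590 and normalized to vehicle (DMSO) cells set at 100%. Triplicate wells, mean ± SD.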

Enterovirus C [4] = experiment: Antiviral activity against Poliovirus infected in compound pre-treated HeLaS3 cells assessed as reduction in viral titer at 0.5 mM after 6 hrs relative to control; assay type: functional, HeLa S3; design: scale not given: the % may be the effect or the level left; procedure, shortened: as §1
Coxsackievirus [5] = experiment: Antiviral activity against Coxsackievirus infected in compound pre-treated HeLaS3 cells assessed as reduction in viral titer at 0.5 mM after 6 hrs relative to control; assay type: functional, HeLa S3; design: scale not given: the % may be the effect or the level left; procedure, shortened: as §2
[6] = Cytotoxicity against human HeLaS3 cells assessed cell viability at 2 mM after 24 hrs by Alamar blue assay; assay type: cell-based, HeLa S3; conditions: read-out: Activity; procedure, shortened: as §3
[7] = Metabolic stability in human HeLaS3 cells assessed as JA28-triphosphate at 0.5 mM after 2 hrs by reverse-phase HPLC; assay type: ADME, cell-based; conditions: hela s3, 2 h, 500 µM
Procedure, shortened: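 Suspension-adapted HeLa S3 cells at 5 × 10^6 cells/ml in S-MEM with 2% dialyzed FBS were pretreated with actinomycin D (2.5 μg/ml, 15 min, 37°C). Nucleoside was then added to 0.5 mM final with 1% DMSO, 2 h at 37°C. Cells were extracted with ice-cold 0.6 M TCA, then trioctylamine/trichlorotrifluoroethane. Aqueous layer was run on C18 reversed-phase HPLC (CH3CN gradient in KH2PO4, pH 6.0). Triphosphate was identified by retention time and UV spectrum against synthesized standard.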

SMILES: CN(N)c1nc(N)nc2c1ncn2[C@@H]1O[C@H](CO)[C@@H](O)[C@H]1O
- Activity (Enterovirus C [1]): 88%
- Activity (Coxsackievirus [2]): 11%

SMILES: CN(N)c1ncnc2c1ncn2[C@@H]1O[C@H](CO)[C@@H](O)[C@H]1O
- Activity (Enterovirus C [1]): 35%
- Activity (Coxsackievirus [2]): 0%

SMILES: CO/N=c1/[nH]c(N)nc2c1ncn2[C@@H]1O[C@H](CO)[C@@H](O)[C@H]1O
- Activity (Enterovirus C [1]): 45%
- Activity (Coxsackievirus [2]): 0%

SMILES: NNc1ncnc2c1ncn2[C@@H]1O[C@H](CO)[C@@H](O)[C@H]1O
- viability at 24 h [3]: 56%
- Activity (Enterovirus C [4]): 99.7%
- Activity (Coxsackievirus [5]): 99.9%

SMILES: NNc1nc(N)nc2c1ncn2[C@@H]1O[C@H](CO)[C@@H](O)[C@H]1O
- Activity (Enterovirus C [1]): 97%
- Activity (Coxsackievirus [2]): 95%
- viability at 24 h, 2000 µM [6]: 57%

SMILES: Nc1nc2c(ncn2[C@@H]2O[C@H](CO)[C@@H](O)[C@H]2O)/c(=N\O)[nH]1
- Activity (Enterovirus C [1]): 99.97%
- Activity (Coxsackievirus [2]): 99.99%
- viability at 24 h, 2000 µM [6]: 37%

SMILES: OC[C@H]1O[C@@H](n2cnc3c(NO)ncnc32)[C@H](O)[C@@H]1O
- viability at 24 h [3]: 61%
- Stability [7]: Stable
- Activity (Enterovirus C [4]): 98%
- Activity (Coxsackievirus [5]): 97%

SMILES: CO/N=c1/[nH]cnc2c1ncn2[C@@H]1O[C@H](CO)[C@@H](O)[C@H]1O
- Activity (Enterovirus C [1]): 81%
- Activity (Coxsackievirus [2]): 22%

— ChEMBL document CHEMBL1255261, “Lethal mutagenesis of picornaviruses with N-6-modified purine nucleoside analogues” (Antimicrob Agents Chemother, 2008)
